Laboratory results taken from ChEMBL document CHEMBL1137943, “Synthesis and antibacterial activity of O-substituted nocathiacin I derivatives” (Bioorg Med Chem Lett, 2004).
≈ marks a conversion by molar mass, not a printed value.

Legend:
Streptococcus pneumoniae = experiment: Minimum concentration required to inhibit visible growth of penicillin-resistant Streptococcus pneumoniae A28272; assay type: functional
Outline: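 Serial microbroth dilution in 50% Mueller–Hinton/50% Todd–Hewitt medium; final inoculum about 5 × 10^5 CFU/well; incubated at 35 °C for 18 h in ambient air. MIC is the lowest drug concentration preventing visible growth.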

Enterococcus faecalis = experiment: Minimum concentration required to inhibit visible growth of Enterococcus faecalis A20688
[1] = Equilibrium water solubility was determined with amorphous powders at pH 7.1; assay type: ADME
Staphylococcus aureus = experiment: Minimum concentration required to inhibit visible growth of methicillin-sensitive Staphylococcus aureus A15090; assay type: functional
Outline: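 Serial microbroth dilution in Mueller–Hinton medium; final inoculum about 5 × 10^5 CFU/well; incubated at 35 °C for 18 h in ambient air. MIC is the lowest drug concentration preventing visible bacterial growth.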

Mus musculus [2] = experiment: Dose (sc) required against Staphylococcus aureus infected mice; assay type: functional; conditions: read-out: PD50
Outline: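 Adult female ICR mice infected ip with 5–6 × 10^6 CFU of S. aureus A15090 in 7% hog gastric mucin. Drug in 10% DMSO/5% Tween 80/85% water given sc twice, at 1 and 4 h post-infection. Survival followed for 8 days; 10 mice per group, at least three doses. PD50 (mg/kg) by Spearman–Karber estimator.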

[3] = Equilibrium water solubility was determined with amorphous powders at pH 3.5; assay type: ADME
[4] = Equilibrium water solubility was determined with amorphous powders at pH 8.2; assay type: ADME
Mus musculus [5] = experiment: Dose (iv) required against Staphylococcus aureus infected mice; assay type: functional; conditions: read-out: PD50
[6] = Equilibrium water solubility was determined with amorphous powders at pH 3; assay type: ADME
[7] = Equilibrium water solubility was determined with amorphous powders at pH 6.9; assay type: ADME
[8] = Equilibrium water solubility was determined with amorphous powders at pH 8.5; assay type: ADME
[9] = Equilibrium water solubility was determined with amorphous powders at pH 8.4; assay type: ADME
[10] = Equilibrium water solubility was determined with amorphous powders at pH 4; assay type: ADME

SMILES | MIC (Streptococcus pneumoniae) | MIC (Enterococcus faecalis) | MIC (Staphylococcus aureus) | ED50 (Mus musculus [5]) | other results
C=C(NC(=O)c1csc(-c2nc3c(cc2O)-c2nc(cs2)C(=O)NC(C(C)O)C(=O)N/C(=C(\C)OC)c2nc(cs2)C(=O)NC2c4nc(cs4)C(=O)NC(COC(=O)c4c5c6c(cccc6n4OC(=O)N(C)CCO)COC(=O)C(OC4CC(C)(O)C(N(C)C)C(C)O4)C2OC5)c2nc-3cs2)n1)C(N)=O (stereo not drawn) | 0.0005 mg/L (≈ 0.000325 µM) | 0.03 mg/L (≈ 0.0195 µM) | 0.03 mg/L (≈ 0.0195 µM) |  | solubility thermodynamic [1]: 0.003 mg/mL (≈ 1.95 µM)
C=C(NC(=O)c1csc(-c2nc3c(cc2O)-c2nc(cs2)C(=O)NC(C(C)O)C(=O)N/C(=C(\C)OC)c2nc(cs2)C(=O)NC2c4nc(cs4)C(=O)NC(COC(=O)c4c5c6c(cccc6n4OC(=O)NCCOCCOCCOCCOCCOCCO)COC(=O)C(OC4CC(C)(O)C(N(C)C)C(C)O4)C2OC5)c2nc-3cs2)n1)C(N)=O (stereo not drawn) | 0.003 mg/L (≈ 0.00172 µM) | 0.06 mg/L (≈ 0.0344 µM) | 0.06 mg/L (≈ 0.0344 µM) |  | ED50 (Mus musculus [2]): 0.78 mg/kg; solubility thermodynamic [3]: > 2.1 mg/mL
C=C(NC(=O)c1csc(-c2nc3c(cc2O)-c2nc(cs2)C(=O)NC(C(C)O)C(=O)N/C(=C(\C)OC)c2nc(cs2)C(=O)NC2c4nc(cs4)C(=O)NC(COC(=O)c4c5c6c(cccc6n4OP([O-])OC)COC(=O)C(OC4CC(C)(O)C(N(C)C)C(C)O4)C2OC5)c2nc-3cs2)n1)C(N)=O.[Na+] (stereo not drawn) | 0.007 mg/L | 0.25 mg/L | 0.125 mg/L | 1.6 mg/kg | solubility thermodynamic [4]: 5.6 mg/mL
C=C(NC(=O)c1csc(-c2nc3c(cc2OP(=O)(O)OCCCl)-c2nc(cs2)C(=O)NC(C(C)O)C(=O)N/C(=C(\C)OC)c2nc(cs2)C(=O)NC2c4nc(cs4)C(=O)NC(COC(=O)c4c5c6c(cccc6n4O)COC(=O)C(OC4CC(C)(O)C(N(C)C)C(C)O4)C2OC5)c2nc-3cs2)n1)C(N)=O (stereo not drawn) | 0.03 mg/L (≈ 0.019 µM) | 1 mg/L (≈ 0.633 µM) | 1 mg/L (≈ 0.633 µM) |  | 
C=C(NC(=O)c1csc(-c2nc3c(cc2O)-c2nc(cs2)C(=O)NC(C(C)O)C(=O)N/C(=C(\C)OC)c2nc(cs2)C(=O)NC2c4nc(cs4)C(=O)NC(COC(=O)c4c5c6c(cccc6n4OC(=O)NCCCC)COC(=O)C(OC4CC(C)(O)C(N(C)C)C(C)O4)C2OC5)c2nc-3cs2)n1)C(N)=O (stereo not drawn) | 0.007 mg/L (≈ 0.00456 µM) | 0.03 mg/L (≈ 0.0195 µM) | 0.001 mg/L (≈ 0.000651 µM) |  | 
C=C(NC(=O)c1csc(-c2nc3c(cc2O)-c2nc(cs2)C(=O)NC(C(C)O)C(=O)N/C(=C(\C)OC)c2nc(cs2)C(=O)NC2c4nc(cs4)C(=O)NC(COC(=O)c4c5c6c(cccc6n4OC(=O)NCCCN4CCN(C)CC4)COC(=O)C(OC4CC(C)(O)C(N(C)C)C(C)O4)C2OC5)c2nc-3cs2)n1)C(N)=O (stereo not drawn) | 0.0005 mg/L (≈ 0.000308 µM) | 0.003 mg/L (≈ 0.00185 µM) | 0.003 mg/L (≈ 0.00185 µM) |  | solubility thermodynamic [6]: > 2.3 mg/mL
C=C(NC(=O)c1csc(-c2nc3c(cc2OP(=O)(O)OCCCl)-c2nc(cs2)C(=O)NC(C(C)O)C(=O)N/C(=C(\C)OC)c2nc(cs2)C(=O)NC2c4nc(cs4)C(=O)NC(COC(=O)c4c5c6c(cccc6n4OP(=O)(O)OCCCl)COC(=O)C(OC4CC(C)(O)C(N(C)C)C(C)O4)C2OC5)c2nc-3cs2)n1)C(N)=O (stereo not drawn) | 0.5 mg/L (≈ 0.29 µM) | 4 mg/L (≈ 2.32 µM) | 4 mg/L (≈ 2.32 µM) |  | 
C=C(NC(=O)c1csc(-c2nc3c(cc2O)-c2nc(cs2)C(=O)NC(C(C)O)C(=O)N/C(=C(\C)OC)c2nc(cs2)C(=O)NC2c4nc(cs4)C(=O)NC(COC(=O)c4c5c6c(cccc6n4OP(=O)(O)OCCCl)COC(=O)C(OC4CC(C)(O)C(N(C)C)C(C)O4)C2OC5)c2nc-3cs2)n1)C(N)=O (stereo not drawn) | 0.03 mg/L (≈ 0.019 µM) | 0.5 mg/L (≈ 0.316 µM) | 0.25 mg/L (≈ 0.158 µM) |  | ED50 (Mus musculus [2]): > 10 mg/kg; solubility thermodynamic [7]: 0.53 mg/mL (≈ 335 µM)
C=C(NC(=O)c1csc(-c2nc3c(cc2O)-c2nc(cs2)C(=O)NC(C(C)O)C(=O)N/C(=C(\C)OC)c2nc(cs2)C(=O)NC2c4nc(cs4)C(=O)NC(COC(=O)c4c5c6c(cccc6n4OC(=O)NCCOCCOCCOCCOC)COC(=O)C(OC4CC(C)(O)C(N(C)C)C(C)O4)C2OC5)c2nc-3cs2)n1)C(N)=O (stereo not drawn) | 0.015 mg/L (≈ 0.00898 µM) | 0.125 mg/L (≈ 0.0748 µM) | 0.125 mg/L (≈ 0.0748 µM) |  | 
C=C(NC(=O)c1csc(-c2nc3c(cc2O)-c2nc(cs2)C(=O)NC(C(C)O)C(=O)N/C(=C(\C)OC)c2nc(cs2)C(=O)NC2c4nc(cs4)C(=O)NC(COC(=O)c4c5c6c(cccc6n4OC(=O)NC)COC(=O)C(OC4CC(C)(O)C(N(C)C)C(C)O4)C2OC5)c2nc-3cs2)n1)C(N)=O (stereo not drawn) | 0.001 mg/L (≈ 0.000669 µM) | 0.06 mg/L (≈ 0.0401 µM) | 0.125 mg/L (≈ 0.0836 µM) |  | 
C=C(NC(=O)c1csc(-c2nc3c(cc2OP([O-])OC)-c2nc(cs2)C(=O)NC(C(C)O)C(=O)N/C(=C(\C)OC)c2nc(cs2)C(=O)NC2c4nc(cs4)C(=O)NC(COC(=O)c4c5c6c(cccc6n4OP([O-])OC)COC(=O)C(OC4CC(C)(O)C(N(C)C)C(C)O4)C2OC5)c2nc-3cs2)n1)C(N)=O.[Na+].[Na+] (stereo not drawn) | 0.003 mg/L | 0.25 mg/L | 0.25 mg/L | 5.9 mg/kg | solubility thermodynamic [8]: > 10 mg/mL
C=C(NC(=O)c1csc(-c2nc3c(cc2OP([O-])OC)-c2nc(cs2)C(=O)NC(C(C)O)C(=O)N/C(=C(\C)OC)c2nc(cs2)C(=O)NC2c4nc(cs4)C(=O)NC(COC(=O)c4c5c6c(cccc6n4O)COC(=O)C(OC4CC(C)(O)C(N(C)C)C(C)O4)C2OC5)c2nc-3cs2)n1)C(N)=O.[Na+] (stereo not drawn) | 0.06 mg/L | 0.25 mg/L | 0.125 mg/L | 0.26 mg/kg | solubility thermodynamic [9]: > 2.2 mg/mL
C=C(NC(=O)c1csc(-c2nc3c(cc2O)-c2nc(cs2)C(=O)N[C@@H]([C@@H](C)O)C(=O)N/C(=C(\C)OC)c2nc(cs2)C(=O)N[C@@H]2c4nc(cs4)C(=O)N[C@@H](COC(=O)c4c5c6c(cccc6n4O)COC(=O)[C@@H](O[C@H]4C[C@](C)(O)[C@H](N(C)C)[C@H](C)O4)[C@H]2OC5)c2nc-3cs2)n1)C(N)=O [MJ347-81F4 A] | 0.002 mg/L (≈ 0.00139 µM) | 0.03 mg/L (≈ 0.0209 µM) | 0.007 mg/L (≈ 0.00487 µM) | 0.2 mg/kg | solubility thermodynamic [10]: 0.34 mg/mL (≈ 237 µM)
